For data set [1], the target named is PA/PB1 (Influenza A virus (A/Puerto Rico/8/1934(H1N1)), UniProt P03431+P03433). Kind of data set: Inhibition of Influenza A virus 6 His-tagged PA (239 to 716 residues) expressed in Escherichia coli BL21 pLysS/GST-tagged PB1 (1 to 25 residues) expressed in Escherichia coli protein-protein interaction using 3.3',5,5' tetramethyl benzidine as substrate by ELISA. The method in brief:
(§1)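 Wells coated with 400 ng 6His-PA(239–716), E. coli BL21(DE3)pLysS-expressed, for 3 h at 37 °C, then blocked with 2% BSA/PBS for 1 h. Then 200 ng GST-PB1(1–25), or GST alone as control, added with compound at various concentrations, overnight at room temperature. Bound PB1 detected with HRP-anti-GST antibody (1:4000 in PBS/2% FBS). IC50 is the concentration halving PA–PB1 binding. At least three independent experiments in duplicate.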

Data set [2] has as its system Influenza A virus. Kind of data set: Antiviral activity against Influenza A virus A/PR/8/34(H1N1) infected in MDCK cells assessed as inhibition of plaque formation for 48 hrs by plaque reduction assay. It counts as functional, organism-based. Particulars: A/Puerto Rico/8/1934(H1N1). The method in brief: (§2)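 MDCK monolayers (5 × 10⁵ cells/well, seeded 24 h earlier) washed with serum-free DMEM. Infected with A/PR/8/34 at 40 PFU/well for 1 h at 37 °C, in DMEM with TPCK-trypsin and 0.14% BSA, with compound or DMSO present. Overlay of the same medium plus 1.2% Avicel and compound. At 48 h, fixed with 4% formaldehyde and stained with 0.1% toluidine blue. Plaques counted against DMSO control set at 100%. At least three independent experiments in duplicate.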

Data set [3] is described as follows: Cytotoxicity against MDCK cells assessed as reduction in cell viability incubated for 48 hrs by MTT assay. Type of data set: cell-based, Canis lupus familiaris. Particulars: dog. Summed up:
(§3)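 MDCK cells (2 × 10⁴/well) grown 24 h, then given serial compound dilutions or DMSO in DMEM with 10% FBS for 48 h at 37 °C. MTT (5 mg/mL in PBS) added for 4 h. Lysed overnight with 10% SDS/0.01 N HCl, then OD read at 620 nm. CC50 is the concentration reducing viability by 50%. At least three independent experiments in duplicate.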

Data set [4] deals with PA/PB1 (Influenza A virus (A/Puerto Rico/8/1934(H1N1)), UniProt P03431+P03433). The experiment in a line: Inhibition of Influenza A virus PA-PB1 protein-protein interaction by ELISA. It counts as protein assay. The method in brief:
as §1

Data set [5] relates to Influenza A virus. Kind of data set: Antiviral activity against Influenza A virus A/PR/8/34(H1N1) infected in MDCK cells assessed as inhibition of viral replication by plaque reduction assay. Particulars: A/Puerto Rico/8/1934(H1N1). Type of data set: functional, organism-based. Summed up:
as §2

Data set [6] is described as follows: Cytotoxicity against MDCK cells assessed as reduction in cell viability by MTT assay. It counts as cell-based, Canis lupus familiaris. Particulars: dog. The method in brief:
as §3

The test system of another data set is SARS-CoV-2. Kind of data set: microbe, parasite or virus in culture. Particulars: Severe acute respiratory syndrome coronavirus 2, Vero C1008. It counts as functional, organism-based, Vero E6.
For data set [7], the target named is RNA-directed RNA polymerase (Influenza A virus (strain A/Puerto Rico/8/1934 H1N1), UniProt P03428+P03431+P03433). The experiment in a line: Inhibition of RdRP activity in Influenza A virus A/PR/8/34(H1N1) infected in HEK293T cells incubated for 24 hrs by minireplicon based dual luciferase assay. Type of data set: cell-based, Influenza A virus (A/Puerto Rico/8/1934(H1N1)). Summed up:
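HEK293T cells (2 × 10⁵/well) plated overnight. Calcium-phosphate transfected with PB1, PB2, PA and NP plasmids (100 ng each), pPolI-Flu-ffLuc reporter (50 ng) and pRL-SV40 (50 ng), with compound or DMSO. Medium replaced at 5 h with compound-containing DMEM. Dual luciferase read at 24 h post-transfection. Firefly normalised to Renilla, with DMSO set at 100% polymerase activity.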

The nature of data set [8]: Cytotoxicity against African green monkey Vero E6 cells assessed as reduction in cell viability incubated for 1 to 2 hrs by MTS assay. Type of data set: cell-based, Vero C1008. Particulars: chlorocebus sabaeus, time 1-2 hrs. The method in brief:
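Vero E6 cell viability measured by the colorimetric formazan-based MTS assay. Means of duplicate experiments.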

In data set [1], `O=C(Nc1nc2nc(-c3ccccc3)cc(O)n2n1)c1ccccc1` displayed an IC50 of 21 µM. Further, the EC50 in the data set on Influenza A virus [2] was over 100 µM. Moreover, in [3], the CC50 at 48 h was over 250 µM.
The corresponding values for `O=C(Nc1nc2nccc(-c3ccccc3)n2n1)c1ccccc1` are over 200 µM, over 100 µM and over 250 µM.
For `COc1ccc(C(=O)Nc2nc3n(n2)C(c2ccccc2)C=C(C)N3)cc1` (configuration not stated), the midpoint of inhibition in [4], the IC50, lay at 171 µM. Also, the EC50 in the data set with Influenza A virus [5] was over 100 µM. Moreover, the CC50 in data set [6] was 240 µM.
`COc1ccc(C(=O)Nc2nc3nc(-c4ccccc4)cc(C)n3n2)cc1`: the EC50 in the data set on Influenza A virus [2] and in the data set with SARS-CoV-2 was over 100 µM in each case. For the same compound, the cytotoxic concentration (CC50) at 48 h in data set [3] was over 250 µM.
Consider `CCCOc1ccc(C(=O)Nc2nc3nc(-c4ccccc4)cc(C)n3n2)cc1`, for which the results for the EC50 in the data set with Influenza A virus [2] and in the data set on SARS-CoV-2 were over 100 µM and 65.3 µM, respectively. Besides, in [3], the CC50 at 48 h came out at 247 µM.
`O=C(Nc1nc2nc(-c3ccccc3)ccn2n1)c1ccccc1` returned an IC50 in data set [1] of 165 µM. For the same compound, the EC50 in the data set on Influenza A virus [2] was over 100 µM. Moreover, in data set [3], the CC50 at 48 h is over 250 µM.
With `Cc1cc(-c2ccccc2)nc2nc(NC(=O)c3ccccc3F)nn12`, the EC50 is over 100 µM in the data set on Influenza A virus [2] and 30.6 µM with SARS-CoV-2. Moreover, in data set [3], the CC50 at 48 h is over 250 µM.
In the case of `Cc1cc(-c2ccccc2)nc2nc(C(=O)Nc3ccccc3C(=O)O)nn12`, in [1], the IC50 is 32 µM. For the same compound, the EC50 in the data set on Influenza A virus [2] was over 100 µM. In addition, in data set [3], the CC50 at 48 h is over 250 µM.
On the same counts, the results for `COC(=O)c1ccccc1NC(=O)c1nc2nc(C)cc(-c3ccccc3)n2n1` are 26.5 µM, over 80 µM and over 250 µM.
On to `Cc1cc(-c2ccccc2)nc2nc(NC(=O)c3ccc(N)cc3)nn12`, for which the results for the EC50 in the data set with Influenza A virus [2] and in the data set on SARS-CoV-2 were over 100 µM and 44 µM, respectively. In addition, the CC50 at 48 h in data set [3] was over 250 µM.
`NC(=O)c1ccccc1NC(=O)c1nc2ncc(-c3ccccc3)cn2n1` returned an IC50 in data set [1] of over 200 µM. Besides, the EC50 with Influenza A virus [2] is over 100 µM. Further, the CC50 at 48 h in [3] is over 250 µM.
`Cc1cc(-c2ccccc2)nc2nc(NC(=O)c3ccc([N+](=O)[O-])cc3)nn12`: the EC50 in the data set on Influenza A virus [2] and in the data set with SARS-CoV-2 was over 100 µM in each case. Moreover, the CC50 at 48 h in [3] was over 250 µM.
For the compound `Cc1cc(-c2ccccc2)n2nc(C(=O)Nc3ccccc3C(=O)O)nc2n1`, the IC50 in data set [1] turned out to be 116 µM. In addition, the EC50 in the data set on Influenza A virus [2] is over 100 µM. The CC50 at 48 h in [3] is over 250 µM.
`Cc1cc(-c2ccccc2)nc2nc(NC(=O)c3ccc(O)c(O)c3)nn12`: the EC50 in the data set with Influenza A virus [2] and in the data set with SARS-CoV-2 was over 100 µM throughout. Besides, the CC50 at 48 h in data set [3] turned out to be 112 µM.
Regarding `NC(=O)c1c(NC(=O)c2nc3nccc(-c4ccccc4)n3n2)sc2c1CCCCC2`, in data set [1], the IC50 stood at 22 µM. Further, the EC50 in the data set with Influenza A virus [2] was over 60 µM. The CC50 at 48 h in data set [3] is over 200 µM.
On to `NC(=O)c1c(NC(=O)c2nc3ncc(-c4ccccc4)cn3n2)sc2c1CCCCC2`, for which the IC50 in data set [1] turned out to be 35 µM. In addition, the EC50 in the data set on Influenza A virus [2] is over 80 µM. Besides, the CC50 at 48 h in data set [3] amounted to 100 µM.
The corresponding values for `O=C(Nc1nc2ncc(-c3ccccc3)cn2n1)c1ccccc1` are over 200 µM, over 100 µM and over 250 µM.
The corresponding values for `NC(=O)c1ccccc1NC(=O)c1nc2nccc(-c3ccccc3)n2n1` are 21 µM, over 100 µM and over 250 µM.
`Cc1cc(-c2ccccc2)n2nc(-c3nc4ccccc4c(=O)o3)nc2n1` yielded an IC50 in [1] of 19.5 µM. In addition, the EC50 in the data set on Influenza A virus [2] stood at 16 µM; in [7], 21 µM. In addition, in data set [3], the CC50 at 48 h is over 250 µM.
Consider `Cc1cc(-c2ccccc2)nc2nc(-c3nc4ccccc4c(=O)o3)nn12`, for which the IC50 in data set [1] turned out to be 123 µM. Further, in the data set with Influenza A virus [2], the EC50 was over 100 µM. The CC50 at 48 h in data set [3] is over 200 µM.
On the same counts, the results for `COC(=O)c1ccccc1NC(=O)c1nc2nc(-c3ccccc3)cc(C)n2n1` are 22.3 µM, over 100 µM and over 250 µM.
For `Cc1cc(-c2ccccc2)nc2nc(C(=O)Nc3ccccc3F)nn12`, the EC50 is 83.8 µM in the data set on Influenza A virus [2] and 34.5 µM in the data set on SARS-CoV-2. Moreover, in data set [3], the CC50 at 48 h was over 250 µM. In addition, the CC50 in [8] is over 100 µM.
Regarding `N#C[C@@]1(c2ccc3c(N)ncnn23)O[C@H](CO)[C@@H](O)[C@H]1O` [GS-441524], the EC50 in the data set on SARS-CoV-2 is 0.89 µM.
`NC(=O)c1ncn([C@@H]2O[C@H](CO)[C@@H](O)[C@H]2O)n1` [RIBAVIRIN]: the EC50 in the data set with Influenza A virus [2] was found to be 10 µM; in [7], 16 µM. The half-maximal cytotoxic concentration (CC50) at 48 h in data set [3] is over 250 µM.

(Values after ChEMBL document CHEMBL4837208, “1,2,4-Triazolo[1,5-a]pyrimidines: Efficient one-step synthesis and functionalization as influenza polymerase PA-PB1 interaction disruptors” (Eur J Med Chem, 2021).)
